# Measured values taken from ChEMBL document CHEMBL5724801, “EUbOPEN Chemogenomics Library - Multiplex” (2024).
# Several values for one entry are separate records, joined by “and”; a condition that tells them apart may be missing. Identical values can stand only once.
# How the values were obtained:
# HEK-293T = assay: Multiplex assay against HEK293T; assay type: toxicity, cell-based; settings: human
# In short: (§1)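 With compound added, live cells were imaged on a CQ1 microscope at 37°C and 5% CO2; staining with Hoechst33342, BioTracker Green Microtubule Cytoskeleton Dye, MitoTracker Red and Annexin V Alexa Fluor 680 had been done at seeding. The CellPathfinder machine-learning gating scheme split cells into Hoechst high-intensity objects or normal cells, normal cells into healthy, pyknosed or fragmented nuclei, and pyknosed cells into mitotic or apoptotic. The tubulin, mitochondrial-mass and membrane-permeability phenotypes are per cents of healthy-nucleus cells.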
# U2OS = assay: Multiplex assay against U2OS; assay type: toxicity, cell-based; settings: human; in short: as §1
# [1] = 24 h, 1 µM, compound concentration 1 uM
# [2] = 24 h, 10 µM, compound concentration 10 uM
# [3] = 48 h, 1 µM, compound concentration 1 uM
# [4] = 48 h, 10 µM, compound concentration 10 uM
# [5] = 12 h, 1 µM, compound concentration 1 uM
# [6] = 12 h, 10 µM, compound concentration 10 uM
compound,measurement,setting,value
COC[C@@H](c1ccc(C(F)(F)F)cc1)N1CCN(C2(C)CCN(C(=O)c3c(C)ncnc3C)CC2)C[C@@H]1C.O=C(O)/C=C\C(=O)O [VICRIVIROC MALEATE],Population Normal (%),HEK-293T; [1],93% and 94%
same,Population Pyknosed Nuclei (%),HEK-293T; [1],10% and 8%
same,Population Tubulin-Different-Phenotype (%),HEK-293T; [1],21% and 11%
same,Total Cell Count,HEK-293T; [1],564 and 515
same,Population Apoptotic (%),HEK-293T; [2],34% and 60%
same,Population Fragmented Nuclei (%),HEK-293T; [2],6% and 10%
same,Population Healthy Nuclei (%),HEK-293T; [2],80% and 77%
same,Population Hoechst High Intensity Objects (%),HEK-293T; [2],6% and 16%
same,Population Membrane Permeable-Phenotype (%),HEK-293T; [2],0%
same,Population Mitochondria Different-Phenotype (%),HEK-293T; [2],53% and 70%
same,Population Mitotic Cells (%),HEK-293T; [2],66% and 39%
same,Population Normal (%),HEK-293T; [2],93% and 83%
same,Population Pyknosed Nuclei (%),HEK-293T; [2],13% and 12%
same,Population Tubulin-Different-Phenotype (%),HEK-293T; [2],49% and 39%
same,Total Cell Count,HEK-293T; [2],406 and 310
same,Population Apoptotic (%),HEK-293T; [3],21% and 34%
same,Population Fragmented Nuclei (%),HEK-293T; [3],11% and 13%
same,Population Healthy Nuclei (%),HEK-293T; [3],80% and 81%
same,Population Hoechst High Intensity Objects (%),HEK-293T; [3],2%
same,Population Membrane Permeable-Phenotype (%),HEK-293T; [3],1%
same,Population Mitochondria Different-Phenotype (%),HEK-293T; [3],13% and 11%
same,Population Mitotic Cells (%),HEK-293T; [3],78% and 65%
same,Population Normal (%),HEK-293T; [3],97%
same,Population Pyknosed Nuclei (%),HEK-293T; [3],7% and 5%
same,Population Tubulin-Different-Phenotype (%),HEK-293T; [3],12% and 8%
same,Total Cell Count,HEK-293T; [3],930 and 751
same,Population Apoptotic (%),HEK-293T; [4],38% and 53%
same,Population Fragmented Nuclei (%),HEK-293T; [4],12% and 14%
same,Population Healthy Nuclei (%),HEK-293T; [4],75% and 70%
same,Population Hoechst High Intensity Objects (%),HEK-293T; [4],4% and 11%
same,Population Membrane Permeable-Phenotype (%),HEK-293T; [4],0%
same,Population Mitochondria Different-Phenotype (%),HEK-293T; [4],49% and 50%
same,Population Mitotic Cells (%),HEK-293T; [4],61% and 46%
same,Population Normal (%),HEK-293T; [4],95% and 88%
same,Population Pyknosed Nuclei (%),HEK-293T; [4],11% and 15%
same,Population Tubulin-Different-Phenotype (%),HEK-293T; [4],35% and 38%
same,Total Cell Count,HEK-293T; [4],559 and 394
same,Population Apoptotic (%),U2OS; [5],82% and 81%
same,Population Fragmented Nuclei (%),U2OS; [5],34% and 21%
same,Population Healthy Nuclei (%),U2OS; [5],54% and 67%
same,Population Hoechst High Intensity Objects (%),U2OS; [5],4% and 2%
same,Population Membrane Permeable-Phenotype (%),U2OS; [5],8% and 11%
same,Population Mitochondria Different-Phenotype (%),U2OS; [5],4% and 14%
same,Population Mitotic Cells (%),U2OS; [5],17% and 18%
same,Population Normal (%),U2OS; [5],95% and 97%
same,Population Pyknosed Nuclei (%),U2OS; [5],11% and 10%
same,Population Tubulin-Different-Phenotype (%),U2OS; [5],3% and 7%
same,Total Cell Count,U2OS; [5],261 and 105
same,Population Apoptotic (%),U2OS; [6],86% and 33%
same,Population Fragmented Nuclei (%),U2OS; [6],26% and 28%
same,Population Healthy Nuclei (%),U2OS; [6],65%
same,Population Hoechst High Intensity Objects (%),U2OS; [6],1% and 2%
same,Population Membrane Permeable-Phenotype (%),U2OS; [6],13% and 5%
same,Population Mitochondria Different-Phenotype (%),U2OS; [6],3% and 6%
same,Population Normal (%),U2OS; [6],98% and 97%
same,Population Pyknosed Nuclei (%),U2OS; [6],8% and 6%
same,Population Tubulin-Different-Phenotype (%),U2OS; [6],3% and 6%
same,Total Cell Count,U2OS; [6],270 and 91
same,Population Apoptotic (%),U2OS; [1],77% and 93%
same,Population Fragmented Nuclei (%),U2OS; [1],25% and 20%
same,Population Healthy Nuclei (%),U2OS; [1],67% and 64%
same,Population Hoechst High Intensity Objects (%),U2OS; [1],3% and 4%
same,Population Membrane Permeable-Phenotype (%),U2OS; [1],5% and 10%
same,Population Normal (%),U2OS; [1],96% and 95%
same,Population Pyknosed Nuclei (%),U2OS; [1],7% and 15%
same,Population Tubulin-Different-Phenotype (%),U2OS; [1],2% and 10%
same,Total Cell Count,U2OS; [1],301 and 111
same,Population Apoptotic (%),U2OS; [2],80% and 83%
same,Population Fragmented Nuclei (%),U2OS; [2],25%
same,Population Healthy Nuclei (%),U2OS; [2],68%
same,Population Hoechst High Intensity Objects (%),U2OS; [2],1%
same,Population Membrane Permeable-Phenotype (%),U2OS; [2],3% and 4%
same,Population Mitochondria Different-Phenotype (%),U2OS; [2],3% and 2%
same,Population Mitotic Cells (%),U2OS; [2],19% and 16%
same,Population Normal (%),U2OS; [2],98%
same,Population Pyknosed Nuclei (%),U2OS; [2],6%
same,Population Tubulin-Different-Phenotype (%),U2OS; [2],2% and 7%
same,Population Apoptotic (%),U2OS; [3],78% and 93%
same,Population Fragmented Nuclei (%),U2OS; [3],20% and 25%
same,Population Healthy Nuclei (%),U2OS; [3],68% and 62%
same,Population Hoechst High Intensity Objects (%),U2OS; [3],3% and 1%
same,Population Membrane Permeable-Phenotype (%),U2OS; [3],3% and 13%
same,Population Mitochondria Different-Phenotype (%),U2OS; [3],2% and 11%
same,Population Normal (%),U2OS; [3],96% and 98%
same,Population Pyknosed Nuclei (%),U2OS; [3],10% and 11%
same,Population Tubulin-Different-Phenotype (%),U2OS; [3],1% and 10%
same,Total Cell Count,U2OS; [3],416 and 142
same,Population Apoptotic (%),U2OS; [4],80% and 93%
same,Population Fragmented Nuclei (%),U2OS; [4],19% and 18%
same,Population Healthy Nuclei (%),U2OS; [4],70% and 68%
same,Population Hoechst High Intensity Objects (%),U2OS; [4],2% and 5%
same,Population Membrane Permeable-Phenotype (%),U2OS; [4],3%
same,Population Mitochondria Different-Phenotype (%),U2OS; [4],2% and 6%
same,Population Normal (%),U2OS; [4],97% and 94%
same,Population Pyknosed Nuclei (%),U2OS; [4],9% and 12%
same,Population Tubulin-Different-Phenotype (%),U2OS; [4],1% and 6%
